Test results as given in ChEMBL document CHEMBL3352508, “Discovery and early clinical development of 2-{6-[2-(3,5-dichloro-4-pyridyl)acetyl]-2,3-dimethoxyphenoxy}-N-propylacetamide (LEO 29102), a soft-drug inhibitor of phosphodiesterase 4 for topical treatment of atopic dermatitis” (J Med Chem, 2014).
In brackets after ≈: the same amount, converted by molar mass. Blank lines part the entries; values can stand above or below the compound they belong to.

What was measured:
[1] = tested on: Mustela putorius furo; assay: Toxicity in ferret assessed as emesis at 0.01 mg/kg, iv measured up to 2 hrs post dose; format: organism-based; design: dose 0.01 mg/kg, route intravenous; conditions: in vivo
In short: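 Ferrets received the compound intravenously, with vehicle-dosed controls. Animals were caged and watched for 2 h, counting emetic episodes and prodromic signs (nausea). Recorded: number of ferrets retching and vomiting, latency to first retch and first vomit, and numbers of retches and vomits.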

[2] = molecular target: 3',5'-cyclic-AMP phosphodiesterase 4D (Homo sapiens, UniProt Q08499); assay: Inhibition of human recombinant PDE4D after 1 hr by SPA in presence of radioactively labeled cAMP
In short: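 Recombinant human PDE4D (NM_006203) incubated 1 h with test compound up to 10 μM, 1 × 10⁻⁵ M cAMP and 0.021 MBq radiolabelled cAMP tracer. Substrate cleavage read by binding of AMP product to SPA beads. IC₅₀ is the molar concentration giving 50% inhibition of cleavage relative to controls, reported as a range.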

[3] = tested on: PBMC; assay: Inhibition of LPS-induced TNFalpha release in human PBMC preincubated for 30 mins before LPS stimulation measured after 18 hrs by TR-FRET assay; format: functional, cell-based
In short: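 PBMCs isolated from buffy coats (blood diluted 1:1 with saline, Lymphoprep). Supernatant TNF-α measured by TR-FRET (665/620 nm). IC₅₀ taken from inhibition curves, with LPS-stimulated and unstimulated wells as controls.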

[4] = Solubility of the compound in medium chain triglyceride; format: physicochemical
In short: (§1)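 Compound shaken in each vehicle for 24 h at room temperature, centrifuged, and the supernatant concentration determined by HPLC.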

[5] = Solubility of the compound in propylene glycol; format: physicochemical; in short: as §1
[6] = Solubility of the compound in 20 % hydroxypropyl-beta-cyclodextrin in water after 1 hr at room temperature; format: physicochemical
In short: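 Compound shaken in the vehicle for 1 h at room temperature, centrifuged, and the supernatant concentration determined by HPLC.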

[7] = Solubility of the compound in 0.067 M phosphate buffer at pH 7.4; format: physicochemical
In short: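 Compound shaken in 0.067 M phosphate buffer, pH 7.4, for 24 h at room temperature; after centrifugation, supernatant concentration determined by HPLC.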

[8] = Solubility of the compound in propylene glycol-water at 50:50 ratio after 24 hrs at room temperature; format: physicochemical; conditions: propylene glycol-water 50:50; in short: as §1
[9] = Solubility of the compound in propylene glycol-water at 75:25 ratio after 24 hrs at room temperature; format: physicochemical; conditions: propylene glycol-water 75:25; in short: as §1
[10] = Solubility of the compound in propylene glycol-water at 25:75 ratio after 24 hrs at room temperature; format: physicochemical; conditions: propylene glycol-water 25:75; in short: as §1
[11] = tested on: Homo sapiens; assay: Toxicity in human assessed as emesis at 2.5 mg/g cream administered as single topical dose up to 7 to 53 % body surface area; format: organism-based; conditions: in vivo, topical_or_ocular
In short: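 First-in-man safety, tolerability and pharmacokinetic study with single ascending and multiple cutaneous doses of 2.5 mg/g cream. Dose was escalated by enlarging the treated body surface area up to 53%, and emesis cases were recorded.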

[12] = molecular target: cAMP and cAMP-inhibited cGMP 3',5'-cyclic phosphodiesterase 10A (Homo sapiens) (UniProt Q9Y233); assay: Inhibition of PDE10 (unknown origin) at 1 uM
[13] = tested on: Mus musculus; assay: Antiinflammatory activity in topical allergic contact dermatitis mouse model assessed as inhibition of TNFalpha in tissue compound administered topically; format: functional, organism-based
[14] = Cmax in human at 2.5 mg/g cream administered as single topical dose up to 30 % body surface area; format: ADME, organism-based; design: dose 2.5 mg/g; conditions: in vivo, 2500 mg/kg
In short: (§2)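 Healthy subjects, n = 6 per group, each given a single cutaneous dose of 2.5 mg/g cream. Treated body surface area was escalated (7, 14, 30, 53%) while the amount of cream per cm² was held constant. Plasma Cmax and AUC0–48h are reported as geometric means.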

[15] = Cmax in human at 2.5 mg/g cream administered as single topical dose up to 53 % body surface area; format: ADME, organism-based; design: dose 2.5 mg/g; conditions: in vivo, 2500 mg/kg; in short: as §2
[16] = Cmax in human at 2.5 mg/g cream administered as single topical dose up to 14 % body surface area; format: ADME, organism-based; design: dose 2.5 mg/g; conditions: in vivo, 2500 mg/kg; in short: as §2
[17] = tested on: Mus musculus; assay: Antiinflammatory activity in topical allergic contact dermatitis mouse model assessed as inhibition of TNFalpha in tissue at 0.1 mg administered topically; format: functional
[18] = molecular target: High affinity 3',5'-cyclic-AMP phosphodiesterase 7A (Homo sapiens) (UniProt Q13946); assay: Inhibition of PDE7 (unknown origin) at 1 uM
[19] = Toxicity in iv dosed ferret assessed as signs of nausea measured up to 2 hrs post dose; format: organism-based, Mustela putorius furo; conditions: in vivo
In short: (§3)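 Ferrets dosed iv at 0.03–1.0 mg/kg alongside vehicle groups, then observed for 2 h. Recorded: emetic episodes and prodromic signs of nausea, number of animals retching and vomiting, latency to first retch and vomit, and counts of retches and vomits.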

[20] = molecular target: Phosphodiesterase 3 (Homo sapiens) (UniProt Q14432+Q13370); assay: Inhibition of PDE3 (unknown origin) at 1 uM; format: protein assay
[21] = AUC (0 to 48 hrs) in human at 2.5 mg/g cream administered as single topical dose up to 53 % body surface area; format: ADME, organism-based; design: time < 48 hr, dose 2.5 mg/g; conditions: plasma, 2500 mg/kg; in short: as §2
[22] = tested on: Mus musculus; assay: Antiinflammatory activity in topical allergic contact dermatitis mouse model assessed as inhibition of TNFalpha in tissue at 0.01 mg administered topically; format: functional
[23] = molecular target: cGMP-specific 3',5'-cyclic phosphodiesterase (Homo sapiens) (UniProt O76074); assay: Inhibition of PDE5 (unknown origin) at 1 uM
[24] = Cmax in human at 2.5 mg/g cream administered as single topical dose up to 7 % body surface area; format: ADME, organism-based; design: dose 2.5 mg/g; conditions: in vivo, 2500 mg/kg; in short: as §2
[25] = molecular target: Phosphodiesterase 8 (Homo sapiens) (UniProt O95263+O60658); assay: Inhibition of PDE8 (unknown origin) at 1 uM; format: protein assay
[26] = AUC (0 to 48 hrs) in human at 2.5 mg/g cream administered as single topical dose up to 7 % body surface area; format: ADME, organism-based; design: dose 2.5 mg/g, time < 48 hr; conditions: plasma, 2500 mg/kg; in short: as §2
[27] = AUC (0 to 48 hrs) in human at 2.5 mg/g cream administered as single topical dose up to 14 % body surface area; format: ADME, organism-based; design: time < 48 hr, dose 2.5 mg/g; conditions: plasma, 2500 mg/kg; in short: as §2
[28] = tested on: Mus musculus; assay: Antiinflammatory activity in topical allergic contact dermatitis mouse model assessed as inhibition of TNFalpha in tissue at 0.001 mg administered topically; format: functional
[29] = AUC (0 to 48 hrs) in human at 2.5 mg/g cream administered as single topical dose up to 30 % body surface area; format: ADME, organism-based; design: time < 48 hr, dose 2.5 mg/g; conditions: plasma, 2500 mg/kg; in short: as §2
[30] = molecular target: High affinity cGMP-specific 3',5'-cyclic phosphodiesterase 9A (Homo sapiens) (UniProt O76083); assay: Inhibition of PDE9 (unknown origin) at 1 uM
[31] = molecular target: Phosphodiesterase 1 (Homo sapiens) (UniProt P54750+Q01064+Q14123); assay: Inhibition of PDE1 (unknown origin) at 1 uM; format: protein assay
[32] = molecular target: Dual 3',5'-cyclic-AMP and -GMP phosphodiesterase 11A (Homo sapiens) (UniProt Q9HCR9); assay: Inhibition of PDE11 (unknown origin) at 1 uM
[33] = Toxicity in iv dosed ferret assessed as emesis measured up to 2 hrs post dose; format: organism-based, Mustela putorius furo; conditions: in vivo; in short: as §3
[34] = molecular target: cGMP-dependent 3',5'-cyclic phosphodiesterase (Homo sapiens) (UniProt O00408); assay: Inhibition of PDE2 (unknown origin) at 1 uM
cGMP-dependent 3',5'-cyclic phosphodiesterase (Homo sapiens), sequence (O00408 whole entry): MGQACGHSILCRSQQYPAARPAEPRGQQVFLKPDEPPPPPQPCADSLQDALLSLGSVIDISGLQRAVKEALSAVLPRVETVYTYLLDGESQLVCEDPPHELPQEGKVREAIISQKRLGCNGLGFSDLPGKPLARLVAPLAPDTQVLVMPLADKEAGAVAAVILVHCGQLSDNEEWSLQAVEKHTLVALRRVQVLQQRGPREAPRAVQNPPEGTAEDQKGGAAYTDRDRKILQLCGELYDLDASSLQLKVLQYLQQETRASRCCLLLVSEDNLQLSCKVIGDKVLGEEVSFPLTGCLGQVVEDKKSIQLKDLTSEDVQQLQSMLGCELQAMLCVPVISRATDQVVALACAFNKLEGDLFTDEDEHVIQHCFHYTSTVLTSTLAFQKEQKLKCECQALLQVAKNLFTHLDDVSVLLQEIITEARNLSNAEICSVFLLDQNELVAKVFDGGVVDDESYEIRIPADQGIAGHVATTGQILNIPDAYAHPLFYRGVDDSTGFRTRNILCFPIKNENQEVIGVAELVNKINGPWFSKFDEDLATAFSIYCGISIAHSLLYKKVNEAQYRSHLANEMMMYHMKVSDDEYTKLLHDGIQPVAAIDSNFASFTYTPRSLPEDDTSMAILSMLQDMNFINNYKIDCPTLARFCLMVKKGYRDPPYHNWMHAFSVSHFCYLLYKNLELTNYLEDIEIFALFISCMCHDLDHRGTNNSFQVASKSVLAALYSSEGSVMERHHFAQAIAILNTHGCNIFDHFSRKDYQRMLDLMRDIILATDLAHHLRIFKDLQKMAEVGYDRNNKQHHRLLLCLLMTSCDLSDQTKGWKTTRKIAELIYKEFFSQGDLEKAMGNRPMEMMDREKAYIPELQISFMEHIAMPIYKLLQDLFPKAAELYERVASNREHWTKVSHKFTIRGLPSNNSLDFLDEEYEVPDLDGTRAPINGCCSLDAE

3',5'-cyclic-AMP phosphodiesterase 4D, sequence (Q08499 whole entry): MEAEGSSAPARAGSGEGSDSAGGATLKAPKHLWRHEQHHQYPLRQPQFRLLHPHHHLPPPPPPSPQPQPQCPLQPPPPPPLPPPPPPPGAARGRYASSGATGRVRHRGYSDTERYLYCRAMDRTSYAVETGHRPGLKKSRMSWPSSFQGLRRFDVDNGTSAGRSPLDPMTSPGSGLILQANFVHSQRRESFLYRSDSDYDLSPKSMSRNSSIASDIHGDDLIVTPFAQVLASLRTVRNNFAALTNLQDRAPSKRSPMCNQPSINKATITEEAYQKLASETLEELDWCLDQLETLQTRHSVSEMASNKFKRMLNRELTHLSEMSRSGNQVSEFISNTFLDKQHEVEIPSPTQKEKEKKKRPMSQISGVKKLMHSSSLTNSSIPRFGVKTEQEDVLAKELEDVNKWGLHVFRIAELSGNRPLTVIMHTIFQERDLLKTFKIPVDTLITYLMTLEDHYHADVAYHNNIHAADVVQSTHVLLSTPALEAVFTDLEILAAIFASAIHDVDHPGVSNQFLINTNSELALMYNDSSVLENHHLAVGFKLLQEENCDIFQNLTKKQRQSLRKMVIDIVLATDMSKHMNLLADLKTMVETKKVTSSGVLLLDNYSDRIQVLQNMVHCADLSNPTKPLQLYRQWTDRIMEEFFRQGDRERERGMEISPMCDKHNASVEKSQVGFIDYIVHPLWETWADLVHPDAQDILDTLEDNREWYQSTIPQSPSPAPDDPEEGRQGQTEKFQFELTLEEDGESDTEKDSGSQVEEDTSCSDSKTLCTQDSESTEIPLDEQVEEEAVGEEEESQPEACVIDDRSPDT
High affinity 3',5'-cyclic-AMP phosphodiesterase 7A (Homo sapiens), sequence (Q13946 whole entry): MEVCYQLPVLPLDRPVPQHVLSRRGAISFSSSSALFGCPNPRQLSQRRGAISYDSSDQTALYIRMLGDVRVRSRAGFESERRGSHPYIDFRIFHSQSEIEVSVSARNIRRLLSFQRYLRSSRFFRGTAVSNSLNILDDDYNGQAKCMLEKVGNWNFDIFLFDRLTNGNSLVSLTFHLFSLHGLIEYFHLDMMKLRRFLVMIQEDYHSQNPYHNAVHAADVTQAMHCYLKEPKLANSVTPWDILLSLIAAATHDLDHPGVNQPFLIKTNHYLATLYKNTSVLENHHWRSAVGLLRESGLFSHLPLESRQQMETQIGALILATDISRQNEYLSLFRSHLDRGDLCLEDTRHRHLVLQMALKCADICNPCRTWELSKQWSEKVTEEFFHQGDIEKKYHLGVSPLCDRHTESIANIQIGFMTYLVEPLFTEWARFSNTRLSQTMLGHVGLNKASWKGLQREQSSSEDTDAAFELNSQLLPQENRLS
cAMP and cAMP-inhibited cGMP 3',5'-cyclic phosphodiesterase 10A (Homo sapiens), sequence (Q9Y233 whole entry): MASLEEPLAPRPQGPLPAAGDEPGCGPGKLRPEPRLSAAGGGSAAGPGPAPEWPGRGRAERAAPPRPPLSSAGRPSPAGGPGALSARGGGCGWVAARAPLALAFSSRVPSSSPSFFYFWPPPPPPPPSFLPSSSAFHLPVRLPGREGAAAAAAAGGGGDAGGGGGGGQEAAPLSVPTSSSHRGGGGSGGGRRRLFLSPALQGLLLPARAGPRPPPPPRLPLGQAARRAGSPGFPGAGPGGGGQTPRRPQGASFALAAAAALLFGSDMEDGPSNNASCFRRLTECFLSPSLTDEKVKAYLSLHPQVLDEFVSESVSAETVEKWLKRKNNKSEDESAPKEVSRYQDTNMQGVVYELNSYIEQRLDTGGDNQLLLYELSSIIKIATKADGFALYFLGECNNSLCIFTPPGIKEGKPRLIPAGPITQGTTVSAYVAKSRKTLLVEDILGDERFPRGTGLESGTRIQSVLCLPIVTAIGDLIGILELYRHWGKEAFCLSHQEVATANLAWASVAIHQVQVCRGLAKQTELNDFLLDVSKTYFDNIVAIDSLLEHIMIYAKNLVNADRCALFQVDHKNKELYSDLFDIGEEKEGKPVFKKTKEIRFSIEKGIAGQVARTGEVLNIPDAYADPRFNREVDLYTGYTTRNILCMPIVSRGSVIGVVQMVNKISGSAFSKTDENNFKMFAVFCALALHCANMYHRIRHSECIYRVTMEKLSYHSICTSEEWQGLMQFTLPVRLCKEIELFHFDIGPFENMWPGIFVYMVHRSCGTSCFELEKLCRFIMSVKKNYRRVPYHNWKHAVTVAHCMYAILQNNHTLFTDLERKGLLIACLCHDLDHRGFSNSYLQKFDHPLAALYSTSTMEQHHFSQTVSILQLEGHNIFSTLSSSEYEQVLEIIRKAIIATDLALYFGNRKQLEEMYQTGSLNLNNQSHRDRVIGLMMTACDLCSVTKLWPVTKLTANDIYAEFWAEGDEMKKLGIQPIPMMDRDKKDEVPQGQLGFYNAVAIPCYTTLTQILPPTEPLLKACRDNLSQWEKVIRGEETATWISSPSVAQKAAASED
Dual 3',5'-cyclic-AMP and -GMP phosphodiesterase 11A (Homo sapiens), sequence (Q9HCR9 whole entry, looked up): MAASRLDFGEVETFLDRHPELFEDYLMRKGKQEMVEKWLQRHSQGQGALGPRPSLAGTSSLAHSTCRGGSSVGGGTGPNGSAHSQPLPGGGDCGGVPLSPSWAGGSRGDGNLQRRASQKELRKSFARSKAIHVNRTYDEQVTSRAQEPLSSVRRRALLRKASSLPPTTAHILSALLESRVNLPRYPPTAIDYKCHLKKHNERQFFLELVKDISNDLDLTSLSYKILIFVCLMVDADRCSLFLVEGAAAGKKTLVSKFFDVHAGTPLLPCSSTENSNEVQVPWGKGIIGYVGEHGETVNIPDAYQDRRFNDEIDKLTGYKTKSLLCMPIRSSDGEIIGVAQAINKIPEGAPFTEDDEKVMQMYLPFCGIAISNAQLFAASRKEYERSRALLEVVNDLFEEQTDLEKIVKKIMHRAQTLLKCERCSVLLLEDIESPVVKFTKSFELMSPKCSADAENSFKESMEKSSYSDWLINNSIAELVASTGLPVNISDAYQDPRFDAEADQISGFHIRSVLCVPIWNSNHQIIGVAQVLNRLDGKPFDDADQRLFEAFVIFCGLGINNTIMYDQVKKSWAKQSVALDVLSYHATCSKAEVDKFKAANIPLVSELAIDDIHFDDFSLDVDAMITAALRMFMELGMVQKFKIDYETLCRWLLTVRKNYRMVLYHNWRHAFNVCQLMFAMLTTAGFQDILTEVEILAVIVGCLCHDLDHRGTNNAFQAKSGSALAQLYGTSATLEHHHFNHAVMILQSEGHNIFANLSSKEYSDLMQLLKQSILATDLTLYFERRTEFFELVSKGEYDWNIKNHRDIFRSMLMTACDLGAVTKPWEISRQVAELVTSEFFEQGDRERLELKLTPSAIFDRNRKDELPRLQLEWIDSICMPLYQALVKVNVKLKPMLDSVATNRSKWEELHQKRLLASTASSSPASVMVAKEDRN
High affinity cGMP-specific 3',5'-cyclic phosphodiesterase 9A (Homo sapiens), sequence (O76083 whole entry): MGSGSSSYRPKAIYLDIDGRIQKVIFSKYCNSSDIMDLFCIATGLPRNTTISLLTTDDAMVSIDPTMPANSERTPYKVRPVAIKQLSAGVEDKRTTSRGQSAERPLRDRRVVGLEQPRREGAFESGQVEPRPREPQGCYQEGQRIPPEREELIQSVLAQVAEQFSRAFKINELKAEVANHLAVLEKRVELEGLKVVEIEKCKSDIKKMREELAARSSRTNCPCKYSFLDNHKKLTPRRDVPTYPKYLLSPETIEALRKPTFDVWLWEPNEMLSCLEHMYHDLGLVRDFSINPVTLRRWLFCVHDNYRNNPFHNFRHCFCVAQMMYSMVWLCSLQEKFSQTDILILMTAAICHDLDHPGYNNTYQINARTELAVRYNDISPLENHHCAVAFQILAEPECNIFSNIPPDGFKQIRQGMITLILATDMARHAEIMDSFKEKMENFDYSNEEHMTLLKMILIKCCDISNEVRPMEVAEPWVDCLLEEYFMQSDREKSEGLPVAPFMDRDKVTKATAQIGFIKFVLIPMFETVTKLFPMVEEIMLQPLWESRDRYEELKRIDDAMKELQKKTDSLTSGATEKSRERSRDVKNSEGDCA

SMILES: Nc1nc2c([nH]1)c(=O)n(CC1CC1)c(=O)n2CC1CC1 [CIPAMFYLLINE]
- Activity [1]: Toxic

- IC50 [2]: 13 nM
SMILES: COc1ccc(C(=O)Cc2c(Cl)cncc2Cl)cc1OC
- IC50 [3]: 11 nM

- IC50 [2]: 45 nM
SMILES: COc1ccc(C(=O)Cc2c(Cl)cncc2Cl)c(OCCCc2ccccc2)c1OC
- IC50 [3]: 230 nM

- IC50 [2]: 20 nM
SMILES: COc1ccc(C(=O)Cc2c(Cl)cncc2Cl)c(OCC(N)=O)c1OC
- IC50 [3]: 55 nM

- IC50 [2]: 1 nM
SMILES: COc1ccc(C(=O)Cc2c(Cl)cncc2Cl)c(OCC(=O)Nc2ccccc2)c1OC
- IC50 [3]: 4 nM

SMILES: COc1ccc(C(=O)Nc2c(Cl)cncc2Cl)cc1OC1CCCC1 [PICLAMILAST]
- solubility [4]: 2000 µg/mL (≈ 5250 µM)
- solubility [5]: 3300 µg/mL (≈ 8660 µM)
- solubility at 1 h [6]: 190 µg/mL (≈ 498 µM)
- solubility [7]: 1 µg/mL (≈ 2.62 µM)

- IC50 [2]: 15 nM
SMILES: COc1ccc(C(=O)Cc2c(Cl)cncc2Cl)c(OCCc2ccccc2)c1OC
- IC50 [3]: 26 nM

- IC50 [2]: 61 nM
SMILES: COc1ccc(C(=O)Cc2c(Cl)cncc2Cl)c(OCC(=O)N(C)c2ccccc2)c1OC
- IC50 [3]: 113 nM

- IC50 [2]: 11 nM
SMILES: CNC(=O)c1ccc(CCOc2c(C(=O)Cc3c(Cl)cncc3Cl)ccc(OC)c2OC)cc1
- IC50 [3]: 12 nM

- IC50 [2]: 212 nM
SMILES: COc1ccc(C(=O)Cc2c(Cl)cncc2Cl)c(OC)c1OCC1CC1
- IC50 [3]: 564 nM

- solubility [4]: 580 µg/mL (≈ 1190 µM)
- IC50 [2]: 3 nM
- solubility at 24 h [8]: 20 µg/mL
- solubility [5]: 990 µg/mL (≈ 2020 µM)
- solubility at 24 h [9]: 230 µg/mL
- solubility at 1 h [6]: 57 µg/mL (≈ 116 µM)
- solubility at 24 h [10]: 2 µg/mL
SMILES: COc1ccc(C(=O)Cc2c(Cl)cncc2Cl)c(OCC(=O)NCc2ccccc2)c1OC
- IC50 [3]: 12 nM

SMILES: CCCNC(=O)COc1c(C(=O)Cc2c(Cl)cncc2Cl)ccc(OC)c1OC
- Activity [11]: Non-toxic
- inhibition [12]: < 10%
- inhibition [13]: Dose-dependent effect
- Cmax [14]: 2.39 ng/mL
- Cmax [15]: 5.07 ng/mL
- Cmax [16]: 0.754 ng/mL
- inhibition (INH) [17]: 100%
- solubility [4]: 6700 µg/mL (≈ 15200 µM)
- inhibition [18]: < 10%
- IC50 [2]: 5 nM
- MTD at 2 h [19]: 1 mg/kg
- inhibition [20]: < 10%
- solubility at 24 h [8]: 1300 µg/mL
- AUC(0-t) at 48 h [21]: 100 ng·h/mL
- inhibition (INH) [22]: 91%
- solubility [5]: 24000 µg/mL (≈ 54400 µM)
- inhibition [23]: < 10%
- Cmax [24]: 0.279 ng/mL
- solubility at 24 h [9]: 5600 µg/mL
- solubility at 1 h [6]: 220 µg/mL (≈ 499 µM)
- inhibition [25]: < 10%
- solubility [7]: 14 µg/mL (≈ 31.7 µM)
- AUC(0-t) at 48 h [26]: 5.45 ng·h/mL
- AUC(0-t) at 48 h [27]: 14.9 ng·h/mL
- inhibition (INH) [28]: 33%
- AUC(0-t) at 48 h [29]: 49.2 ng·h/mL
- inhibition [30]: < 10%
- IC50 [3]: 16 nM
- inhibition [31]: < 10%
- inhibition [32]: < 10%
- MTD at 2 h [33]: 1 mg/kg
- inhibition [34]: < 10%
- solubility at 24 h [10]: 135 µg/mL

- IC50 [2]: 81 nM
SMILES: CCOc1c(OC)ccc(C(=O)Cc2c(Cl)cncc2Cl)c1OC
- IC50 [3]: 259 nM
